# Screens from PubChem.
# 5HT1a ag: 5-HT1a (human) receptor agonism. P08908. CHO 5-HT1a Ga15 NFAT-bla reporter, FRET ratio; 0% basal, 100% maximal reference agonist. activation, % at 10 µM. hit rate 0.56% among 65,000;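 active means activation above the screen-wide mean activation plus 3 SD, cut at about 19% in these data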;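 further: 0% = DMSO wells and 100% = 5-CT at EC100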
# Target sequence (P08908 whole entry, looked up): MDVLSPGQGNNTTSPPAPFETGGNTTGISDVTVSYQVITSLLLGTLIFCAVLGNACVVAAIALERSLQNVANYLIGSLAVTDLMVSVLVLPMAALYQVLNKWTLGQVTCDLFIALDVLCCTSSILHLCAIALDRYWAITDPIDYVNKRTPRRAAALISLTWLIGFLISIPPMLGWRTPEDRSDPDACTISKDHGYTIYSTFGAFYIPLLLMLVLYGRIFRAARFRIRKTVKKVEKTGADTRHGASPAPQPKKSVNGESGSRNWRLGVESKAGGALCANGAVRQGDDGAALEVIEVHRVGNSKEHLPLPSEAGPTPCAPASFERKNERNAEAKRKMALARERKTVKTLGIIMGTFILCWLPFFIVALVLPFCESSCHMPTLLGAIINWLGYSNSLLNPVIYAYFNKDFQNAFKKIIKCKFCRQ
# 5HT1E ag: 5-HT1E (human) receptor agonism; P28566; CHO 5-HT1E Ga15 NFAT-bla reporter, FRET; 0% DMSO wells, 100% control agonist wells; activation, % at 6 µM; hit rate 0.69% among 65,000; AID 574;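 active means activation above a set limit, the screen-wide mean activation plus 3 SD, cut at about 8.5% in these data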;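 further: 100% = positive control agonist at 1 µM giving full maximal response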
# 5HT1a antag: antagonists of human 5-HT1a serotonin receptor. P08908. CHO 5-HT1a Ga15 NFAT-bla reporter, antagonist mode. inhibition, % at 10 µM. hit rate 0.68% among 62,000;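 active means inhibition above the mean of all tested compounds plus 3 SD, cut at about 43% in these data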;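 further: receptor stimulated by 5-CT agonist at 100 nM near EC80; beta-lactamase reporter measured by ratiometric fluorescence of a cleavable substrate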
# 5HT1E antag: antagonists of human 5-HT1E serotonin receptor; inhibition, % at 6 µM; P28566; hit rate 0.99% among 65,000; CHO 5-HT1E Ga15 NFAT-bla reporter, FRET, antagonist;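 active means inhibition above a set limit, the mean inhibition across every tested compound plus 3 SD, cut at about 29% in these data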;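 further: signal is the 460 over 535 nm emission ratio of beta-lactamase substrate; 0% = agonist plus DMSO wells and 100% = wells without agonist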
# S1P3 ag: agonists of human S1P3 receptor | Q99500 | S1P3 NFAT-BLA reporter cells, agonism, FRET ratio; relative to 1 µM S1P, basal subtracted | activation, % at 4.5 µM | hit rate 0.1% among 60,000 | AID 373;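 active means activation above the screen-wide mean plus 3 SD, cut at about 4.5% in these data, passing the limit was not always enough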
#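 Material: Human S1P3 NFAT-BLA reporter CHO cells | Incubation: Overnight plating, 4 h compound 37 °C, 2 h substrate RT | Signal: FRET β-lactamase substrate fluorescence, excitation 405 nm, 460/535 nm emission ratio, background-subtracted | Compound: 4.5 µM final, single dose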
# S1P1 ag-PAM: activates or potentiates agonism at human S1P1 receptor. P21453. AID 449. activation, % at 9.5 µM. S1P1 CRE-bla cells, forskolin, beta-lactamase FRET, potentiator mode; S1P1 agonist co-added at EC20, 2 nM; 100% = saturating reference agonist, 0% = basal. hit rate 0.57% among 56,000;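 active means activation above a cutoff set at the mean activation of all tested compounds plus 3 SD, cut at about 54% in these data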;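 further: forskolin at 4 µM as EC80 and the EC20 agonist is SEW2871; 100% = SEW2871 at its EC100 plus forskolin at EC80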
# * marks the source's active call; other numbers are inactive results; / = no result shown. Most compounds without a hit are left out; they make up all but 3% or so of the library.
SMILES,5HT1a ag,5HT1E ag,5HT1a antag,5HT1E antag,S1P3 ag,S1P1 ag-PAM
CC(C)CC(C(=O)NCc1ccccn1)N1C(=O)c2ccccc2C1=O (stereo unspecified),-3,0,10,-3,-1,-4
c1ccc(Nc2nc(-c3cccs3)cs2)nc1,0,0,24,-10,0,16
OCCN1CCN(CC(O)COc2ccc3c(c2)OCO3)CC1 (stereo unspecified),0,16*,-2,-5,0,9
CS(=O)(=O)n1nc(OC(=O)c2cccc3ccccc23)cc1N,-2,-1,43*,-2,-2,65*
COc1ccc(N2CCn3c2nc2c3c(=O)n(CCCc3ccccc3)c(=O)n2C)cc1,0,1,3,-2,0,0
CCn1c(=O)cc(C(=O)OC)sc1=Nc1ccc(F)c(F)c1,0,1,6,38*,0,5
Cc1cc(NC(=O)COC(=O)CCC(=O)c2ccc(F)cc2)no1,-1,-1,-7,0,-1,-9
COc1ccc(-c2cc(CCCC(=O)NCCc3ccc(OC)cc3OC)no2)cc1,-1,12*,14,6,0,18
Cc1ccc(Cn2c(SCc3cccnc3)nc3c2c(=O)n(C)c(=O)n3C)cc1,29*,0,5,5,-1,-10
On1onc2c3cc(-c4ccccc4)nc3ccc21,0,-1,50*,33*,-1,/
COc1ccccc1C(=O)NCCCN1CCCC1=O,1,0,-4,3,0,-3
CCc1nc(N)c(C#N)c(-c2ccncc2)c1C,1,1,-13,5,-1,-36
Cn1c(=O)c2cc(S(=O)(=O)NC(C(=O)N3CCCCCC3)c3ccccc3)ccc2n(C)c1=O (stereo unspecified),-1,0,-14,2,0,-11
O=c1c2ccccc2nc(SCc2cn3ccsc3n2)n1-c1ccc(F)cc1,6,0,19,37*,0,-21
CC1(C)CC(=O)CC(C)(C)N1OC(=O)c1ccncc1,-3,0,1,1,-1,8
CC1(C)CC(=O)C2=C(C1)NC(SCC(=O)Nc1ccccc1)=C(C#N)C21CCCCC1,2,-1,10,3,-1,20
CCOC(=O)c1c(C)[nH]c(C(=O)COC(=O)c2oc3ccc(OC)cc3c2C)c1C,-2,35*,-5,-8,0,9
COc1ccc(N(CC(=O)Nc2cc(Cl)ccc2OC)S(=O)(=O)c2c(C)noc2C)cc1,-2,0,23,35*,0,-20
CCc1ccc(CCC(=O)Nc2sc3c(c2C#N)CCCC3)o1,-3,0,61*,53*,20,/
O=C(Nc1ccc(N2CCOCC2)cc1)c1cnsn1,-2,-1,-14,1,-2,13
COc1ccc(-c2cc(C(=O)N3CCN(C(c4ccccc4)c4ccccc4)CC3)no2)cc1,-3,1,44*,-4,-1,-9
COC(=O)c1cc2ccsc2n1CC(=O)Nc1ccc(N(C)C)cc1,-3,-1,8,-2,-1,13
CC(C)c1cc(C(=O)N2CCN(C(c3ccccc3)c3ccccc3)CC2)no1,2,0,-10,3,0,76*
CCCCCn1c(=NC(C)=O)c(C#N)cc2c(=O)n3cccc(C)c3nc21,0,0,4,2,-1,5
O=C(Nc1ccccc1)N1CC=C(c2ccccc2)CC1,-2,0,13,0,1,/
SMILES,5HT1a ag,5HT1E ag,5HT1a antag,5HT1E antag,S1P3 ag,S1P1 ag-PAM
N#Cc1c(-c2ccccc2)cc(C2CC2)nc1N,5,0,25,33*,0,-31
COc1ccc(NC(=O)CN(c2ccc(C)cc2)S(=O)(=O)c2c(C)nn(C)c2C)cc1OC,0,0,-3,6,0,5
CCCCOc1ccccc1C1C(C(=O)OC)=CN(CC)C=C1C(=O)OC,40*,7,-10,-7,2,-64
O=C(NCc1cccnc1)C1c2ccccc2C(=O)N1Cc1ccco1 (stereo unspecified),-1,0,1,-7,0,-3
CCOC(=O)C1CCN(c2ncnc3c2cnn3-c2ccccc2)CC1,30*,0,1,7,-1,1
COCCn1c(N)c(C(=O)NCc2cccs2)c2nc3ccccc3nc21,11,2,-23,13,3,-45
Cc1sc2ncnc(Sc3nnnn3-c3ccccc3)c2c1C,-4,-1,42,26,-1,87*
CCOC(=O)c1oc2ccccc2c1NC(=O)COc1cccc(OC)c1,2,0,5,-2,0,2
O=C(c1ccco1)N1CCN(c2ncnc3c2cnn3-c2ccccc2)CC1,2,1,-6,12,-2,-2
CCOc1cc(S(=O)(=O)NC2CCCC2)ccc1Cl,0,15*,-10,-3,-2,/
COc1ccc(-c2nnc(NC(=O)c3ccc(S(=O)(=O)N4CCCc5ccccc54)cc3)o2)cc1,-1,0,62*,-2,0,10
O=C(CCN1CCN(c2ccccc2)CC1)Nc1ccc2c(c1)OCO2,9,-1,83*,-3,-1,/
CCN(CC)CCOC(=O)c1cccc(Cl)c1,-4,2,17,6,-2,-5
Cc1ccccc1S(=O)(=O)Cc1ccc(C(=O)N2CC(C)CC(C)C2)o1 (stereo unspecified),-1,1,-1,-2,0,-4
Cc1ccc(-n2c(SCC(N)=O)nnc2-c2cccnc2)c(C)c1,-3,-1,-8,1,-2,3
CCNC(=O)CN(C1CCCCC1)S(=O)(=O)c1ccc(F)cc1,0,-1,7,-6,/,/
O=C(COC(=O)CCC(=O)c1ccc2c(c1)OCCO2)NCc1ccc2c(c1)OCO2,-3,0,-4,-17,0,-21
CC(=O)Oc1c(Cl)c(N2CCOCC2)c(OC(C)=O)c2ccccc12,-1,0,19,3,-1,/
O=C(Nc1ccc(F)cc1)N1CCN(c2nc3ccccc3s2)CC1,1,12*,-6,-12,-2,22
CCn1nnc(-c2ccccc2NS(=O)(=O)c2ccc(C(=O)OC)cc2)n1,-4,-2,21,34*,-1,51
COc1cccc(OCc2nc3c4cnn(-c5ccccc5)c4ncn3n2)c1,24*,0,0,2,-1,6
COc1ccc(-c2nn(C)c(=O)c3ccccc23)cc1NC(=O)Cn1nc(C)c2ccccc2c1=O,0,1,16,38*,0,11
